FLuc inhib CS: inhibits firefly luciferase, flagging false hits in luciferase inhibition screens. P08659. ATPLite firefly luciferase biochemical luminescence, 10 min. inhibition, % at 10 µM. 1.5% of 200,000 active. AID 1006;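 active = inhibition above about 50% when tested at 10 µM, limit read from the data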
Target sequence (P08659 whole entry, looked up): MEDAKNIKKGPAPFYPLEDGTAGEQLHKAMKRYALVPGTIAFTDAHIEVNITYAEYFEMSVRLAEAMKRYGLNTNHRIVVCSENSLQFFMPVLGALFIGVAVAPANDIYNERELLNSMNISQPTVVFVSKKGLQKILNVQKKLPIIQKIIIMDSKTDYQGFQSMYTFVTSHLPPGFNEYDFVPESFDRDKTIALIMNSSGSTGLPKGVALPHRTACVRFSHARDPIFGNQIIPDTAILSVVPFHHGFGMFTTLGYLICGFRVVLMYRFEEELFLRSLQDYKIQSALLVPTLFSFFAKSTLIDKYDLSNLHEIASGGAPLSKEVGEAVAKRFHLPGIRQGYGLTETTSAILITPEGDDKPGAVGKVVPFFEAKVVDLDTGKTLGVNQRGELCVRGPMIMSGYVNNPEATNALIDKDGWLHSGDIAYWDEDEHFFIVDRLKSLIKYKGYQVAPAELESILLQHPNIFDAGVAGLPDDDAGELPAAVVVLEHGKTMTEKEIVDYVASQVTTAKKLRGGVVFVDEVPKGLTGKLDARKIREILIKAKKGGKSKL
NF-kB neuron act: NF-kB expression increase, human neuronal cells; 1.6% of 190,000 active; fold change at 12.5 µM; AID 1239; NF-kB reporter expression; stronger effect = higher value; in the data active = fold change above about 3.3
STAT1 act: STAT1 signaling activation; NIH 3T3 STAT1-luciferase reporter, IFN-gamma, luminescence; 100% = IFN-gamma alone, no compound; activation (% of control), % at 5.5 µM; 2.6% of 200,000 active; AID 932;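 active = activation above the screen-wide mean activation plus 3 SD, cut at about 130% in these data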
FLuc act counter: firefly luciferase counter-screen for stimulation assays; ATPlite luciferase biochemical, luminescence, 10 min; 0 = ATP-free wells, 1 = DMSO control; activation factor at 10 µM; AID 1027; 200,000 tested, under 10 active; P08659;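 active = luciferase activation factor, scaled between plate controls, of at least 2 with compound at 10 µM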
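Material: Luciferase/luciferin reagent mix; Doses: test compounds dosed from 2 mM stocks in 100% DMSO; Schedule: 10 min incubation after luciferase reagent addition, room temperature; Measured by: luminescence from luciferase reaction; Read-out: luminescence gain marking luciferase activators.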
Rad51 HR inh: Rad51 (human) homologous recombination inhibition; Q06609; hRad51 DNA strand exchange, fluorescence dequenching; inhibition, % at 10 µM; 0.085% of 200,000 active; AID 1385;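 active = inhibition above 40% at the single screening dose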
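Material: human Rad51–ssDNA filaments; Probe or stimulus: labelled 47-mer dsDNA for strand exchange; Doses: single 10 µM dose; Incubation: 37 °C 15-min filament assembly, 30-min compound preincubation, 15-min exchange; Technique: FRET fluorescence dequenching, excitation 485 nm, emission 520 nm; Measure: Fluorescence-based percent inhibition, control- and blank-normalised; Benchmarks: plate control and blank wells.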
APP 5'UTR act: activates APP 5'UTR luciferase reporter; SH-SY5Y APP 5'UTR luciferase reporter, luminescence; zero percent = DMSO vehicle wells; activation, % at 2 µM; 1% of 190,000 active;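 active = activation above a set limit, based on mean plus 3 SD of controls, cut at about 140% in these data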
Large screens that a line does not name were inactive. This is a sample that favours compounds with a hit; in the whole collection about 3.9% have one here.

Cc1nc(-c2ccc(C#N)cc2)cs1	none (no result: FLuc inhib CS, NF-kB neuron act, STAT1 act, FLuc act counter, APP 5'UTR act)
CC(C)(C)n1ncc2c(=O)n(CC(=O)NCc3ccccc3)cnc21	STAT1 act 149, APP 5'UTR act 168
O=[N+]([O-])c1ccc(Nc2ccc(Cl)cc2)nc1	none
FC(F)(F)C(F)(F)c1nnc2ccc(-n3ccnc3)nn12	none
COCc1cc(C)nc(SCC[N+](C)(C)CC(=O)Nc2cccc(C(F)(F)F)c2)c1C#N	none
CCCc1cc(C(=O)NNC(=S)Nc2cccc(C)c2)cs1	STAT1 act 141.9
COCCOCCn1c(/C=C/c2ccccc2)nc2ccccc21	FLuc inhib CS 83.5, NF-kB neuron act 5.95, STAT1 act 135.1, APP 5'UTR act 166.1
CC(C)Cn1cc(Cl)c(=O)n(CC(C)C)c1=O	none
COc1ccc(-n2c(=O)c3c(C)c(C)sc3n(Cc3ccc(F)cc3)c2=O)c(OC)c1	none
O=C(O)COn1c(-c2ccc(Cl)cc2)nc2ccc(Cl)cc21	none
O=C(O)Cn1cc(F)c(=O)[nH]c1=O	none (no result: FLuc inhib CS, NF-kB neuron act, STAT1 act, FLuc act counter, APP 5'UTR act)
O=C(/C=C/c1ccco1)Nc1ccccc1C(=O)O	FLuc inhib CS 79.9
COC(=O)Cc1csc(Nc2ccc(Cl)cc2)n1	none
CNc1nc(-c2ccccc2)[n+](-c2ccc(C)cc2)s1	FLuc inhib CS 89
Fc1cccc2sc(Nc3nnc(-c4ccco4)o3)nc12	FLuc inhib CS 68, STAT1 act 132
O=C(/C=C/c1ccco1)NC(=S)Nc1ccccn1	none
Cc1nnc(SC(C)C(=O)Nc2c(C)n(C)n(-c3ccccc3)c2=O)n1N (centres undefined)	none
CN(C(=O)c1ccco1)c1nnc(C23CC4CC(CC(C4)C2)C3)s1	STAT1 act 139.5
C=C(C(=O)c1ccccc1)C(c1ccccc1)C(C)C(=O)c1ccccc1 (centres undefined)	none
COc1cc(/C=C(\C#N)C(=O)Nc2cccnc2)ccc1OC(C)C	none
O=c1/c(=C/c2ccc(O)cc2)sc2n1CCCN=2	STAT1 act 139
CN1c2cccc3cccc(c23)N(C)C1(C)C	NF-kB neuron act 4.1 (no result: Rad51 HR inh)
Cc1ccc(C(=O)NC2CCCCC2)cc1	STAT1 act 139
O=C(Nc1nc2ccccc2s1)c1cnccn1	FLuc inhib CS 59.3, NF-kB neuron act 4.01
CC1CCN(c2ccc(NC(=O)Cc3ccccc3)cc2)CC1	STAT1 act 142 (no result: Rad51 HR inh)
COc1ccc(-c2cc(=Nc3ccc(C(=O)O)cc3)c3cc(C)ccc3o2)cc1	FLuc inhib CS 58.4, APP 5'UTR act 209.4
CCOC(=O)c1sc(=NC(=O)c2ccco2)n(C)c1C	STAT1 act 129.1
O=c1c(Cl)c(N2CCOCC2)cnn1-c1nc2ccccc2[nH]1	FLuc inhib CS 71, STAT1 act 136
COC(=O)c1ccc(CSC2=NCCS2)cc1	STAT1 act 130
Cc1ccc(/C=N/OC(=O)c2nn(C)cc2Cl)cc1	FLuc inhib CS 76
C/C=C/C=C/C(=O)Nc1nccs1	none (no result: Rad51 HR inh)
Cc1[nH]n(-c2cccc(Cl)c2)c(=O)c1C=NCC(C)C	STAT1 act 144
CC(C)Cn1c(=O)[nH]c(=O)c2c(C(F)(F)F)cc(-c3ccccc3)nc21	none (no result: FLuc inhib CS, NF-kB neuron act, STAT1 act, FLuc act counter, APP 5'UTR act)
O=C(/C=C/c1ccco1)Nc1cc(Cl)ccc1C(=O)O	none
O=C(/C=C/c1cccc([N+](=O)[O-])c1)Nc1cccc(NC(=O)c2cccs2)c1	none
O=C(N[C@@H](Cc1ccccc1)C(=O)OCc1ccccc1)c1nc[nH]c1C(=O)N1CCc2ccccc2C1	none (no result: FLuc inhib CS, NF-kB neuron act, STAT1 act, FLuc act counter, APP 5'UTR act)
Cn1nc([N+](=O)[O-])nc1S(C)(=O)=O	none
COc1ccc2c(c1OC)C(=O)N(c1cccc(C)c1)C2	FLuc inhib CS 84.5, NF-kB neuron act 5.19, STAT1 act 134.9
O=[N+]([O-])c1ccc(Nc2ccc3ccccc3c2)nc1	STAT1 act 132.8
C=CCn1c(-c2cc3cccc(OC)c3o2)n[nH]c1=S	none
COc1ccc2[nH]c3c(C)c4ccncc4c(C)c3c2c1	Rad51 HR inh 47.5 (no result: FLuc inhib CS, NF-kB neuron act, STAT1 act, FLuc act counter, APP 5'UTR act)
CN(C(=O)c1ccccc1)c1nc2ccccc2s1	FLuc inhib CS 84.0, NF-kB neuron act 4.07, STAT1 act 138.8, APP 5'UTR act 215.2
O=C(/C=C/c1ccc(Cl)cc1)Nc1nccs1	NF-kB neuron act 8.5, APP 5'UTR act 184

Compound activity as filed in PubChem BioAssay.
